Measured values pooled from the literature.
Compare with care: the assays were run in different laboratories.

| Compound | system | conditions | measurement | result |
| --- | --- | --- | --- | --- |
| Nc1cc(N2CCCCC2)nc(N)[n+]1[O-] | Caco-2 | 10 µM, 2 h, pH 7.4 | efflux ratio | 1.72 |
| CO[C@H]1CC[C@H](N2C(=O)CNc3ncc(-c4ccc(C(C)(C)O)nc4)nc32)CC1 | human, plasma | oral, 15 mg, multiple doses, patients | Cmax | 92 ng/mL |
| CC(C)(O)c1cn(-c2ccc(-c3cc(F)c(CO)c(S(C)(=O)=O)c3)cc2)c(C(C)(C)c2cccc(F)c2Cl)n1 | male cynomolgus monkey, plasma | intravenous, 1 mg/kg, single dose | Vd | 3.2 L/kg |
| CCc1nc2c(C)cc(N3CCN(CC(=O)N4CC(O)C4)CC3)cn2c1N(C)c1nc(-c2ccc(F)cc2)c(C#N)s1 | human, plasma | oral, 1500 mg, single dose, fed, healthy volunteers | Cmax | 19000 ng/mL |
| Cc1nc2ccc(F)cc2n1-c1nc(N)c(F)c(Nc2ccc(C(F)(F)F)cc2)n1 | cynomolgus monkey, plasma | oral, 2 mg/kg | bioavailability | 66% |
| Cn1cc(-c2ccc(S(=O)(=O)[C@@H]3C[C@@H](C(=O)NC4(C#N)CC4)N(C(=O)C4(C(F)(F)F)CC4)C3)c(C(F)(F)F)c2)cn1 | human, plasma | oral, 600 mg, single dose, fasted, healthy volunteers | Cmax | 1300 ng/mL |
| CN1CCC(c2ccccc2CC(C)(C)Nc2nc(N3CCOCC3)nc(-n3c(C(F)F)nc4ccccc43)n2)CC1 | cynomolgus monkey, plasma | intravenous, 2 mg/kg, single dose | Vd | 8 L/kg |
| CC(C)(O)c1cn(-c2ccc(-c3cc(F)c(CO)c(S(C)(=O)=O)c3)cc2F)c(C(C)(C)c2c(Cl)cccc2Cl)n1 | male cynomolgus monkey, plasma | oral, 3 mg/kg, single dose | bioavailability | 42% |
| C[C@H]1O[C@@H](O[C@H]2[C@@H](O)C[C@H](O[C@H]3[C@@H](O)C[C@H](O[C@H]4CC[C@@]5(C)[C@H](CC[C@@H]6[C@@H]5C[C@@H](O)[C@]5(C)[C@@H](C7=CC(=O)OC7)CC[C@]65O)C4)O[C@@H]3C)O[C@@H]2C)C[C@H](O)[C@@H]1O | Caco-2 | 5 µM, 1 h | efflux ratio | 6.6 |
| CC(C)(O)c1cn(-c2ccc(-c3cccc(S(C)(=O)=O)c3)cc2)c(C(C)(C)c2ccccc2Cl)n1 | male cynomolgus monkey, plasma | intravenous, 1 mg/kg, single dose | Vd | 1.3 L/kg |
| CC(C)(C)c1ccc(O)c(CN(Cc2cc(C(C)(C)C)ccc2O)C2CCC(NC(N)=O)CC2)c1 (stereo not shown) | male C57BL/6 mouse, brain | oral, 10 mg/kg, single dose | Tmax | 30 min |
| COc1cc(C(=O)NC2CCN(C)CC2)c(F)cc1Nc1ncc(C(F)(F)F)c(Oc2cccc3c2C(=O)N(C)C3)n1 | human, plasma | oral, 200 mg, multiple doses, once daily, steady state, patients | Cmax | 2580 nM |
| CC(C)n1cc(C#N)c2cc(-n3cc(C(=O)O)cn3)ccc21 | human, plasma | oral, 10 mg, single dose, fasted, healthy volunteers | Cmax | 313 ng/mL |
